DAT uptake mod – changed human dopamine transporter uptake under cocaine IC80. B-score at 10 µM. LLC-PK1 hDAT cells, [14C]-dopamine uptake with cocaine IC80; actives deviate in either direction. 1.3% of 110,000 active;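 active = Z score or B-score, a plate-position-corrected score, falls beyond the plate's 99.7% confidence bounds, in either direction; inactive = both scores lie inside the 99.7% bounds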;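 also: scored against the spread of the other compound wells on the same plate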
HEK293 NFkB inh – lowers PMA/ionomycin-induced NF-kB signal in HEK293 cells; inhibition, % at 3 µM; AID 465; HEK-293 NF-kB luciferase reporter, luminescence; 0.21% of 62,000 active;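 active = inhibition above the mean of all tested compounds plus 3 SD, cut at about 40% in these data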;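 also: 0% = stimulated DMSO wells and 100% = 10 µM reference inhibitor 5653914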
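System – HEK-293 cells with stable firefly luciferase reporter driven by four HIV NF-kB elements · Doses – one dose, 3 µM · Schedule – 1 h compound pre-incubation, 16 h PMA/ionomycin at 37 °C · Technique – luminescence from luciferase substrate reagent · Measure – percent inhibition normalized per plate to DMSO and reference-inhibitor controls · Replicates – tested once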
M1 antagonist – antagonists of rat M1 muscarinic receptor. B-score at 10 µM. CHO-M1 cells, Fluo-4 calcium, ACh EC80 antagonist mode; stronger effect = lower value. P08482. 3.4% of 64,000 active;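 active = calcium fluorescence response, raw or row-and-column corrected B-score, differing from the plate sample mean either way at a set confidence level, mostly lower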
Target sequence (P08482 whole entry, looked up): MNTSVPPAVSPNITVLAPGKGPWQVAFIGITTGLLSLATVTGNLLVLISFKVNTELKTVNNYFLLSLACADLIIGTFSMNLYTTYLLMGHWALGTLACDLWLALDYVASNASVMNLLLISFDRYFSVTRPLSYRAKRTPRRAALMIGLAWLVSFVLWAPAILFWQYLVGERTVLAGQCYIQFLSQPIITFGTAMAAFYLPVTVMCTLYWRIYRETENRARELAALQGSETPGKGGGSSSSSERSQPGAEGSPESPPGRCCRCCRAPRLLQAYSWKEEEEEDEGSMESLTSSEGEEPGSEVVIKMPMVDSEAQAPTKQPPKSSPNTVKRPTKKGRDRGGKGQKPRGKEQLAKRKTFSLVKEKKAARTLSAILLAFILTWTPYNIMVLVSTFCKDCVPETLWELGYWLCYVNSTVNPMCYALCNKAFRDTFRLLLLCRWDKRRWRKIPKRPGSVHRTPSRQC
M1 agonist – activates the M1 muscarinic receptor | CHO-M1 cells, Fluo-4 calcium fluorescence, agonist mode; stronger effect = higher value | 3% of 64,000 active | B-score at 10 µM;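 active = fluorescence rise, raw or as B-score row- and column-corrected plate score, outside the 99.7% band of its plate's samples, either direction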
D1 allo mod – allosteric modulators of human D1 dopamine receptor; HEK293 D1, CRE-luciferase, dopamine EC30 potentiation; actives deviate in either direction; P21728; 5.9% of 58,000 active; AID 641; B-score at 10 µM;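 active = luminescence count or its row- and column-corrected plate score outside the 99.7% band of the plate's sample wells, on either side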
BAP1 inh – inhibitors of human BAP1 deubiquitinase. 0.48% of 72,000 active. calls only at 20 µM. recombinant BAP1, Ub-AMC hydrolysis fluorescence kinetic; stronger effect = lower value. AID 436;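 active = activity remaining at or below 50% of control, provided the compound also passes the data quality filters; inactive = the rest, including low values that fail the filters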;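 also: 100% = DMSO wells rate and 0% = substrate alone blank rate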
M1 agonist conf – confirmation of rat M1 muscarinic receptor agonists; shares compounds with M1 agonist; fluorescence change (max-min) at 10 µM; CHO-M1 cells, Fluo-4 calcium fluorescence, agonist mode; actives lie on both sides; 19% of 1,700 active;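 active = fluorescence change differs from the solvent-only DMSO control mean at a set confidence level in both duplicate runs; inconclusive = differs from solvent-only control mean in just one of two runs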;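 also: an EC20 dose of acetylcholine follows compound addition during the same imaging run; raw fluorescence intensity difference in instrument units with no normalization to controls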
M4 agonist ctr – counter-screen for M1 agonists: activity at rat M4 receptor; shares compounds with M1 agonist; CHO M4/Gqi5 cells, Fluo-4 calcium fluorescence, agonist mode; actives lie on both sides; fluorescence change (max-min) at 10 µM; 9% of 1,700 active; AID 1741;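 active = fluorescence change differing from the plate's solvent-only control wells at 99.7% confidence in both duplicates, whether higher or lower; inconclusive = differs from solvent controls in only one of two duplicates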
Numbers without * were called inactive. In the library only some 7.2% were active in any assay of this set; here they are far more common.

Results for CCn1nc(-c2ccccc2)nc2c(=O)n(C)c(=O)nc1-2 ?
DAT uptake mod: -0.018; HEK293 NFkB inh: 90*; M1 antagonist: -0.41; M1 agonist: 25*; D1 allo mod: -8.7*; BAP1 inh: inactive; M1 agonist conf: 187*; M4 agonist ctr: inconclusive

What do the screens show for `COc1ccc(P2(=O)Nc3ccccc3N2)cc1`?
DAT uptake mod: 0.22; HEK293 NFkB inh: -34; M1 antagonist: -0.3; M1 agonist: 8.4*; BAP1 inh: inactive; M1 agonist conf: 154*; M4 agonist ctr: 163*

What do the screens show for `Cc1ccc(C(=O)C2CN3CCC2CC3)cc1` (configuration not stated)?
DAT uptake mod: -0.00094; HEK293 NFkB inh: 11; M1 antagonist: -2.5; M1 agonist: 12*; D1 allo mod: -1.4; BAP1 inh: inactive; M1 agonist conf: -18; M4 agonist ctr: inconclusive

Results for Cc1nc2cc([N+](=O)[O-])ccc2c(=O)n1-c1ccc(Cl)cc1 ?
BAP1 inh: inactive

What do the screens show for `CC(=O)OCC1=C(C(=O)[O-])N2C(=O)[C@@H](NC(=O)CCC[C@@H](N)C(=O)[O-])[C@H]2SC1.[Zn+2]`?
BAP1 inh: inactive

What do the screens show for `CN1CC=C2C(C#N)=C(N)C(C#N)(C#N)C(c3ccncc3)C2C1` (configuration not stated)?
DAT uptake mod: -2; M1 antagonist: -1.2; M1 agonist: 78*; D1 allo mod: -0.2; BAP1 inh: inactive; M1 agonist conf: 242*; M4 agonist ctr: 212*

Results for CCCC(=O)OCC[N+](C)(C)C ?
DAT uptake mod: -0.68; M1 antagonist: -7.7*; M1 agonist: 40*; D1 allo mod: 0.089; BAP1 inh: inactive; M1 agonist conf: 378*; M4 agonist ctr: 7.3

Results for O=C(c1cc(-c2cccnc2)nc2ccc(Cl)cc12)N1CCC2(CC1)OCCO2 ?
DAT uptake mod: -1.1; HEK293 NFkB inh: 7; M1 antagonist: -1.1; M1 agonist: 2.8*; D1 allo mod: -0.54; BAP1 inh: inactive; M1 agonist conf: -35*; M4 agonist ctr: -90

Results for CNCC(O)c1cccc(OC(=O)c2ccccc2C)c1 (configuration not stated) ?
DAT uptake mod: 0.96; HEK293 NFkB inh: -3; M1 antagonist: 0.58; M1 agonist: -3.3*; D1 allo mod: -0.61; BAP1 inh: inactive; M1 agonist conf: -14; M4 agonist ctr: inconclusive

How did O=S1(=O)CC2(N3CCOCC3)CCCCCCC21 (configuration not stated) do in these assays?
DAT uptake mod: -0.0022; HEK293 NFkB inh: 7; M1 antagonist: 0.45; M1 agonist: 2.9*; D1 allo mod: -0.22; BAP1 inh: inactive; M1 agonist conf: -12; M4 agonist ctr: -39

How did Cc1nc2ccccc2c(=O)n1-c1ccccn1 do in these assays?
DAT uptake mod: 0.033; HEK293 NFkB inh: 23; M1 antagonist: -0.12; M1 agonist: 0.34; D1 allo mod: -0.33; BAP1 inh: inactive

What do the screens show for `O=c1c(Cl)c(Cl)[nH]c(Cl)c1Cl`?
BAP1 inh: inactive

Results for COc1cc(C)c(CNCCc2ccccc2OC)cc1C ?
BAP1 inh: inactive
